From ChEMBL document CHEMBL3286393 (J Med Chem, 2014)
Active and inactive are the calls of the source. The calls are words filed in the database; no cut-off is given here.

Columns and labels:
[1] = target: T1, Prostaglandin E synthase (Homo sapiens) (UniProt O14684); assay: Inhibition of mPGES1-mediated PGE2 production in microsomes of IL-1beta stimulated human A549 cells assessed as residual activity preincubated at 10 uM for 15 mins by RP-HPLC analysis relative to control; format: cell-based
T1 sequence (whole entry): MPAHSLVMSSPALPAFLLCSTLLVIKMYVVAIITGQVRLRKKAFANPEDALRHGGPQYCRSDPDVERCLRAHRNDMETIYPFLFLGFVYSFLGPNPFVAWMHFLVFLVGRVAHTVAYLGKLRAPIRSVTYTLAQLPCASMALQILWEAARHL
How it was run: (§1)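 mPGES-1 source: microsomes of A549 cells treated 48 h with IL-1β 2 ng/mL, at 25−50 μg protein/mL in 0.1 M potassium phosphate pH 7.4 with 2.5 mM glutathione. Compound preincubation 15 min at 4 °C; PGH2 (20 μM final) for 1 min; FeCl2/citric acid stop with 11β-PGE2 internal standard. PGE2 by RP-HPLC.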

[2] = target: T2, Polyunsaturated fatty acid 5-lipoxygenase (Homo sapiens, UniProt P09917); assay: Inhibition of human recombinant 5-LO expressed in Escherichia coli Bl21 (DE3) using arachidonic acid as substrate preincubated for 10 mins measured after 10 mins by RP-HPLC analysis
T2 sequence (P09917 whole entry): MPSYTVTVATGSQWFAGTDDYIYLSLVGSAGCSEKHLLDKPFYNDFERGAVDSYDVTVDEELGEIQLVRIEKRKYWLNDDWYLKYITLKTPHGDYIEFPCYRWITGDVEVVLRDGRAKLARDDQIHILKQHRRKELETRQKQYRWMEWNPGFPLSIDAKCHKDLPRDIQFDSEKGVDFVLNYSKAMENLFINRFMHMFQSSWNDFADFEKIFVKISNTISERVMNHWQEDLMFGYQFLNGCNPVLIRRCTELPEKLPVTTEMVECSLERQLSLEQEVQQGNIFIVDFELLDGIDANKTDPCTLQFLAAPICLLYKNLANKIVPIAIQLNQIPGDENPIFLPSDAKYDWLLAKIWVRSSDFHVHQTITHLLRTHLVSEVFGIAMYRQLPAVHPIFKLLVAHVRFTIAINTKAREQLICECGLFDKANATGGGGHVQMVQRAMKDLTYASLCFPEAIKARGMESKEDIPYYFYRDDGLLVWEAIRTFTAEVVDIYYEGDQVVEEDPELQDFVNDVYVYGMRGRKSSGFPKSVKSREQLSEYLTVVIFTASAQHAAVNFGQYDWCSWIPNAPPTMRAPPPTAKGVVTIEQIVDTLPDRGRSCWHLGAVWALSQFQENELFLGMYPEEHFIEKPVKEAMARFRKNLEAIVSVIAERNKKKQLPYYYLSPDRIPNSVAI
How it was run: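 5-LO expressed from pT3-5LO in E. coli BL21(DE3), semi-purified on ATP-agarose, diluted in PBS with 1 mM EDTA and 1 mM ATP. Preincubated with compound 10 min at 4 °C, then 30 s at 37 °C. Started with 2 mM CaCl2 plus 20 μM arachidonic acid; 10 min at 37 °C; ice-cold methanol stop. Three to four experiments.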

[3] = target: T3, Polyunsaturated fatty acid lipoxygenase ALOX12 (Homo sapiens) (UniProt P18054); assay: Inhibition of 12-LO in human neutrophils assessed as residual activity relative to control; settings: for residual activity: values are per cent of control
T3 sequence (whole entry): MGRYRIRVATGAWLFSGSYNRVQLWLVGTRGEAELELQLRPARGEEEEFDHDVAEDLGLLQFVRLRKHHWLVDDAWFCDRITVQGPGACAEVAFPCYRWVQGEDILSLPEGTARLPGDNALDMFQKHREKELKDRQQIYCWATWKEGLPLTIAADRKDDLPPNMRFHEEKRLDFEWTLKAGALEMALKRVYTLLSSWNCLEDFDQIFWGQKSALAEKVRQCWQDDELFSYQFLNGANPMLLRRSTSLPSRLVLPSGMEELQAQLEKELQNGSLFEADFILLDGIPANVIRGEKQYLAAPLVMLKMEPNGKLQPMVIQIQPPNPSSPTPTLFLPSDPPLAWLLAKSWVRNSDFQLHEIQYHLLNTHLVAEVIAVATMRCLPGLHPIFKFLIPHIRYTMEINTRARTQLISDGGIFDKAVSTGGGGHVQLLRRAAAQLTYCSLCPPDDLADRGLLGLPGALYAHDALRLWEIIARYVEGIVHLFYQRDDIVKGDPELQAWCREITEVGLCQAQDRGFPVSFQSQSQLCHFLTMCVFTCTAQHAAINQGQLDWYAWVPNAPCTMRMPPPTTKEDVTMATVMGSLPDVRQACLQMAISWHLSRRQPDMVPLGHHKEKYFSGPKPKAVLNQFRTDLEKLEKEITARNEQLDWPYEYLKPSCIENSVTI

[4] = target: T4, Polyunsaturated fatty acid 5-lipoxygenase (Homo sapiens) (UniProt P09917); assay: Inhibition of 5-LO in human neutrophils using arachidonic acid as substrate assessed as residual activity preincubated at 10 uM for 15 mins measured after 10 mins by HPLC analysis relative to control
T4 sequence (whole entry): T2 sequence (P09917 whole entry)
How it was run: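 Fresh human neutrophils, 1 × 10⁷/mL in PBS pH 7.4 with 1 mM CaCl2 and 1 mg/mL glucose, preincubated 15 min at 37 °C. Stimulated with 2.5 μM A23187 plus 20 μM arachidonic acid for 10 min at 37 °C; methanol stop. LTB4, its all-trans isomers and 5-H(P)ETE by HPLC.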

[5] = target: T4, Polyunsaturated fatty acid 5-lipoxygenase (Homo sapiens); assay: Ratio of curcumin IC50 to compound IC50 for 5-LO-mediated LTB4 formation in LPS-stimulated human monocytes preincubated for 15 mins before arachidonic acid substrate addition measured after 30 mins by UPLC-MS/MS analysis; format: cell-based
[6] = target: T4, Polyunsaturated fatty acid 5-lipoxygenase (Homo sapiens); assay: Ratio of curcumin IC50 to compound IC50 for 5-LO-mediated 5-HETE formation in LPS-stimulated human monocytes preincubated for 15 mins before arachidonic acid substrate addition measured after 30 mins by UPLC-MS/MS analysis; format: cell-based
[7] = target: T4, Polyunsaturated fatty acid 5-lipoxygenase (Homo sapiens); assay: Ratio of curcumin IC50 to compound IC50 for 5-LO-mediated 5,12-DiHETE formation in LPS-stimulated human monocytes preincubated for 15 mins before arachidonic acid substrate addition measured after 30 mins by UPLC-MS/MS analysis; format: cell-based
[8] = target: T5, Prostaglandin G/H synthase 1 (Homo sapiens, UniProt P23219); assay: Inhibition of COX1-mediated PGF2alpha formation in LPS-stimulated human monocytes preincubated for 15 mins before arachidonic acid substrate addition measured after 30 mins by UPLC-MS/MS analysis; format: cell-based
[9] = target: T5, Prostaglandin G/H synthase 1; assay: Inhibition of COX1-mediated PGD2 formation in LPS-stimulated human monocytes preincubated for 15 mins before arachidonic acid substrate addition measured after 30 mins by UPLC-MS/MS analysis; format: cell-based
Prostaglandin E synthase = target: T6, Prostaglandin E synthase (Homo sapiens, UniProt O14684); assay: Inhibition of mPGES1-mediated PGE2 production in microsomes of IL-1beta stimulated human A549 cells preincubated for 15 mins by RP-HPLC analysis; format: cell-based; how it was run: as §1
T6 sequence (O14684 whole entry): T1 sequence (whole entry)

T5 sequence (P23219 whole entry): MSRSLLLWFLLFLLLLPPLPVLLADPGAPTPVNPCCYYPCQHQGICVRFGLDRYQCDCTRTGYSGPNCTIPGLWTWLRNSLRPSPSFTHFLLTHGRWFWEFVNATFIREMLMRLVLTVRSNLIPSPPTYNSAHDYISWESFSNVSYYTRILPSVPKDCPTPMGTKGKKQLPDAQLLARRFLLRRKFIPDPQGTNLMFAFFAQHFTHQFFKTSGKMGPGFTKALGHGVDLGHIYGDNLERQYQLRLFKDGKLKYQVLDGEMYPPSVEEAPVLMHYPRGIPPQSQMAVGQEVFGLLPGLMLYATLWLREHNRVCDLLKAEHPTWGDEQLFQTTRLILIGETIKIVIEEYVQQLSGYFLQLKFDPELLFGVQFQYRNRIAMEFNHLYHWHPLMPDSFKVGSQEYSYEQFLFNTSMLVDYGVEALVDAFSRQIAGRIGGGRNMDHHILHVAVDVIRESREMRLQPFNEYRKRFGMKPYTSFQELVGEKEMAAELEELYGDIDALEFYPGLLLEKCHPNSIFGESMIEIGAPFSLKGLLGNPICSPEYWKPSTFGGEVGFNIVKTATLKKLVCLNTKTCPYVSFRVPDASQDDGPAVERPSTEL

Row | SMILES | Activity [1] [%] | IC50 [2] [nM] | residual activity [3] [%] | Ratio IC50 [5] | Ratio IC50 [6] | Ratio IC50 [7] | inhibition [8] | inhibition [9] | also measured
1 | COc1cc(/C=C/C(=O)CC(=O)c2ccc(O)c(OC)c2)ccc1O | 72.6 | 2300 | 60.6 | – | – | – | – | – | –
2 | COc1cc(/C=C/C(=O)/C=C/c2ccc(O)c(OC)c2)ccc1O | – | 800 | 70.1 | – | – | – | – | – | IC50 (Prostaglandin E synthase; a549): Not Active
3 | COc1cc(/C=C/C(=O)/C=C/c2cc(CC=C(C)C)c(O)c(OC)c2)cc(CC=C(C)C)c1O | – | 500 | 64.7 | 2 | 2 | 2 | – | – | IC50 (Prostaglandin E synthase; read-out: IC50): 1500 nM
4 | COc1cc(/C=C/c2cc(/C=C/c3ccc(O)c(OC)c3)[nH]n2)ccc1O [CURCUMIN PYRAZOLE] | 54.8 | 70 | – | 2 | 2 | 2 | Active | Active | –

Further lines, with some results ahead:

Row | Activity [1] [%] | IC50 [2] [nM] | residual activity [3] [%] | Ratio IC50 [5] | Ratio IC50 [6] | Ratio IC50 [7] | inhibition [8] | inhibition [9] | SMILES | also measured
5 | 59.6 | 700 | – | – | – | – | – | – | COc1cc(/C=C/C(=O)CC(=O)/C=C/c2cc(CC=C(C)C)c(O)c(OC)c2)cc(CC=C(C)C)c1O | Activity [4]: 74.3%; inhibition [3]: inactive
6 | 62.2 | 90 | – | 2 | 2 | 2 | Active | Active | COc1cc(/C=C/c2cc(-c3ccc(O)c(OC)c3)[nH]n2)ccc1O | –
7 | – | 3200 | 87.4 | – | – | – | – | – | COc1cc(CCC(=O)CC(=O)CCc2ccc(O)c(OC)c2)ccc1O [TETRAHYDROCURCUMIN] | IC50 (Prostaglandin E synthase; a549): Not Active; Activity [4]: 70.1%
8 | – | – | 65 | – | – | – | Active | Active | COc1cc(/C=C/C(=O)CC(=O)/C=C/c2ccc(O)c(OC)c2)ccc1O [CURCUMIN] | IC50 (Prostaglandin E synthase; read-out: IC50): 600 nM
9 | 68 | 100 | 68.7 | – | – | – | – | – | COc1cc(/C=C/c2cc(/C=C/c3cc(CC=C(C)C)c(O)c(OC)c3)[nH]n2)cc(CC=C(C)C)c1O | IC50 [8]: > 10000 nM; IC50 [9]: > 10000 nM
